Measurements from PubChem BioAssay.
Active and inactive are the calls of the source.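 Rule for the calls, unless noted: active = compounds giving at least 50% inhibition in the cell-based MKP-3 phosphatase rescue imaging test; inactive = the rest.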

How the values were obtained:
[1] = inhibitors of TNFa-induced NFkB p65 translocation, primary screen, imaging, HUVEC, MLSMR starter and 10KST1 sets (AID 438;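 active = inhibition above 20% together with a positive visual image hit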;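 note: compound added about 3h40 before a 20 min TNFalpha stimulation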;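 for inhibition: signal is the nuclear over cytoplasmic p65 intensity ratio per well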); conditions: HUVEC TNFa-induced p65 nuclear translocation; cell count: measured here: nuclei count (cytotoxicity indicator), at 2.08 µM; inhibition: at 2 µM, stronger effect = higher value, 0% TNFa-plus-vehicle, 100% no-TNFa wells
[2] = endothelial E-selectin expression blockers – imaging, HUVEC, immunofluorescence, MLSMR starter and 10KST1 sets, primary screen (AID 487;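 active = visually confirmed hit in the image check and inhibition above 20%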;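 for inhibition: signal is fraction of cell area covered by stained E-selectin grains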;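 for nuclei count: 100% = median nuclei count of all wells on the same plate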); conditions: HUVEC TNFalpha-induced E-selectin immunofluorescence imaging, at 2 µM; inhibition: stronger effect = higher value; nuclei count: measured here: cell number, toxicity
[3] = Primary imaging screen for DUSP6 inhibitors that restore phospho-Erk in transfected HeLa cells, chemical complementation (AID 609); conditions: HeLa MKP-3 transfected, phospho-Erk imaging KS statistic, at 10 µM, cells stimulated with TPA for 15 min;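 for inhibition: phospho-Erk level distribution per well compared with pooled transfected vehicle control wells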
[4] = target: Dual specificity protein phosphatase 6 (Homo sapiens) (UniProt Q16828); assay: as above; conditions: HeLa MKP-3 transfected, phospho-Erk imaging KS statistic; at 10 µM; stronger effect = higher value; cells stimulated with TPA for 15 min
Sequence of Dual specificity protein phosphatase 6 (Homo sapiens) (Q16828 whole entry, looked up): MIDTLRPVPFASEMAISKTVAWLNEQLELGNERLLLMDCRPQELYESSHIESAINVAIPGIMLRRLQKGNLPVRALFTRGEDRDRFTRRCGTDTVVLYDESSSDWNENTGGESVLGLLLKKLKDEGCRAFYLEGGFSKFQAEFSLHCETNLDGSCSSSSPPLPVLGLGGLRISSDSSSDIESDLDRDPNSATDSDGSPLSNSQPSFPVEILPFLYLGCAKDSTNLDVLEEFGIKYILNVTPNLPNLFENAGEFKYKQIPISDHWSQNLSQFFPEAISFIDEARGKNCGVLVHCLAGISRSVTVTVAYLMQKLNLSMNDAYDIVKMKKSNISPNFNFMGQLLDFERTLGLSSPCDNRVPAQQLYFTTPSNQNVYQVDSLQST

[5] = target: Voltage-gated potassium channel subunit beta-2 (Rattus norvegicus) (UniProt P62483); assay: inhibitors of rat Kvbeta2 reductase activity – biochemical, NADPH fluorescence, primary screen (AID 622;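 active = fluorescence slope higher than the sample average by over 3 SD, cut at about -0.22 in these data, passing the limit was not always enough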;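 note: slope of raw intensity against log time taken from 70 to 1610 s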); conditions: recombinant KvBeta, 4-cyanobenzaldehyde reduction, at 10 µM, stronger effect = higher value
Sequence of Voltage-gated potassium channel subunit beta-2 (Rattus norvegicus) (P62483 whole entry, looked up): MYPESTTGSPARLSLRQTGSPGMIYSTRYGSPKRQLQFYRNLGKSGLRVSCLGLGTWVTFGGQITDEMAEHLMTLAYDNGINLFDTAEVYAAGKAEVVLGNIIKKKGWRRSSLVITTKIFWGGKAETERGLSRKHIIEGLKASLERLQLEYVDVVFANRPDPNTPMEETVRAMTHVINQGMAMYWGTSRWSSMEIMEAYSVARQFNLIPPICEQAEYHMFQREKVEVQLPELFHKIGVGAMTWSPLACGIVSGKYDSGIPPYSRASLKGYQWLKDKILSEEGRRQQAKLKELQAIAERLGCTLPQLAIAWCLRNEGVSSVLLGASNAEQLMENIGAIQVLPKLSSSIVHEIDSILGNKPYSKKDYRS

[6] = target: Voltage-gated potassium channel subunit beta-2 (Rattus norvegicus) (UniProt P62483); assay: enhancers of rat Kvbeta2 NADPH turnover – biochemical, NADPH fluorescence, primary screen (AID 623;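 active = NADPH fluorescence slope more negative than the mean of all samples by about 3 SD, 99.7% confidence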;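 note: fluorescence intensity change per second fitted from 20 to 320 s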); conditions: Recombinant KvBeta, NADPH fluorescence decrease slope, 10 min; at 10 µM; stronger effect = lower value
[7] = target: Alpha-2C adrenergic receptor (Homo sapiens) (UniProt P18825); assay: compounds altering alpha2C-coupled GIRK flux – cell-based, HEK293 alpha2C/GIRK1/2, thallium flux, primary screen (AID 624;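 active = fluorescence slope after compound addition differing from the mean of all screened samples at 99.7% confidence, in either direction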;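 note: slope of fluorescence ratio to pre-addition baseline per second over 15 to 24 s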); conditions: thallium flux BTC fluorescence, at 10 µM, actives lie on both sides
Sequence of Alpha-2C adrenergic receptor (Homo sapiens) (P18825 whole entry, looked up): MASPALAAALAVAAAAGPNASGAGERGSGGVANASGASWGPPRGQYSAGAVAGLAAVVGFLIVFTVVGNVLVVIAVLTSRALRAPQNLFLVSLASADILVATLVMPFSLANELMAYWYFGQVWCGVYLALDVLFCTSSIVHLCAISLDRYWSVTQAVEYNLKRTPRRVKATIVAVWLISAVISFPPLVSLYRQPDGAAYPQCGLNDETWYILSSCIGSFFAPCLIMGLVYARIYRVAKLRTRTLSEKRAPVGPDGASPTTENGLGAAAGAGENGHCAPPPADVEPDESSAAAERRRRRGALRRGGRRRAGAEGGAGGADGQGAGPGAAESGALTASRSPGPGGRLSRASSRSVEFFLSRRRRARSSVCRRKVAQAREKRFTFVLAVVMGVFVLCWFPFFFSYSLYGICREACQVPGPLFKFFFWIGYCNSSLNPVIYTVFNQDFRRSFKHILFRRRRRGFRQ

[8] = inhibitors of larval lipid processing in zebrafish, primary screen, whole organism, PED6 fluorescence, gall bladder and intestine (AID 686;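 active = a full or partial loss of lipid-probe fluorescence in the fish gall bladder, intestine or both, judged by eye; inactive = no fluorescence loss, or compound toxic to the fish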;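 note: larvae 5 to 7 days old with five fish per well; signal comes from phospholipase A2 cleavage of quenched PED6 carried via bile; overnight exposure to compound and PED6 before scoring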); conditions: Zebrafish larvae PED6 lipid processing, fluorescence scoring; screened at 20 µM (by protocol)
How it was run: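 Test system – live zebrafish larvae aged 5-7 days, whole organism · Buffer or medium – E3 fish medium · Reagent – quenched phospholipase substrate PED6, 100 nM final, ingested by larvae · Doses – 20 µM single dose · Incubation – overnight compound and PED6 incubation · Technique – visual fluorescence microscopy scoring of gall bladder, gut · Read-out basis – visual per-well fluorescence inhibition score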

[9] = loss of swimming-algae plug formation – whole organism, Chlamydomonas reinhardtii, WT vs cilia-less mutant, absorbance, 96-well, primary screen (AID 463189;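 active = inhibition at or above 50% relative to wild type and mutant plate controls; inactive = inhibition below 50%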;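 note: 0% = wild type cc124 cells in DMSO and 100% = ciliumless bld1 mutant cells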); conditions: Chlamydomonas reinhardtii gravitaxis, OD600 absorbance, 2 days; at 10 µM; stronger effect = higher value
[10] = measured here: cell density z-score
[11] = measured here: nuclear c-Myc green intensity z-score
[12] = measured here: nuclear pErk red intensity z-score, stronger effect = higher value

Structure (SMILES)	cell count [1]	inhibition [1]	inhibition [2]	nuclei count [2] [%]	z-score [3, 10]	z-score [3, 11]	z-score [3, 12]	inhibition [4]	fluorescence slope [5]	NADPH fluorescence slope [6]	slope [7]	outcome [8]	inhibition [9]
Cn1c(NCCN2CCCCC2)cc(=O)n(C)c1=O	625	4.3% (inactive)	-24.8% (inactive)	125	1.35	-0.0759	-0.233	-1.12% (inactive)	-0.492 (inactive)	-0.000171 (inactive)	0.00437 (inactive)	inactive	9.26% (inactive)
CN1CCC2(CC1)C1CN(C)CC=C1C(C#N)=C(N)C2(C#N)C#N (centres undefined)	542	-8.9% (inactive)	-165% (inactive)	198	-1.09	0.771	1.17	2.46% (inactive)	-0.349 (inactive)	-8.7e-06 (inactive)	0.0029 (inactive)	inactive	11.5% (inactive)
COC(=O)c1ccc(C(=O)OC)c(NC(=O)c2cc3ccccc3o2)c1	641	-12.1% (inactive)	15.1% (inactive)	175	2.88	-0.375	-1.4	6.51% (inactive)	-0.377 (inactive)	-5.2e-05 (inactive)	0.00547 (inactive)	inactive	-2.3% (inactive)
CC1(C)CC(=O)C2=C(C1)N(Cc1ccco1)C(=O)C2(NC(=O)c1cccnc1)C(F)(F)F (centres undefined)	499	-8.6% (inactive)	-131% (inactive)	136	-1.48	-1.13	0.615	3.5% (inactive)	-0.492 (inactive)	-6.7e-05 (inactive)	0.00643 (inactive)	inactive	0.823% (inactive)
CCc1[nH]nc2c1C(c1ccc(Br)s1)C(C#N)=C(N)O2 (centres undefined)	504	-7.7% (inactive)	-85.9% (inactive)	152	-0.154	1.13	-0.858	-8.27% (inactive)	-0.312 (inactive)	1.7e-05 (inactive)	0.00536 (inactive)	inactive	15.9% (inactive)
CN1CCN(CCC(=O)N2c3ccccc3Sc3ccc(Cl)cc32)CC1	450	-3.2% (inactive)	-122% (inactive)	176	0.831	0.747	-0.386	0.671% (inactive)	-0.432 (inactive)	-5.3e-05 (inactive)	0.00551 (inactive)	inactive	15.9% (inactive)
CCOC(=O)Cn1c(SC)nc2sc3c(c2c1=O)CC(C)(C)OC3	655	-7.4% (inactive)	1.5% (inactive)	179	1.23	-1.44	-0.342	-0.159% (inactive)	-0.459 (inactive)	-0.000276 (inactive)	0.00508 (inactive)	inactive	-3.53% (inactive)
N/C(CCCN1CCCCC1)=N/O	498	-6% (inactive)	28.3% (inactive)	108	1.83	-0.291	0.182	17.3% (inactive)	-0.509 (inactive)	-8e-06 (inactive)	0.00607 (inactive)	inactive	12.2% (inactive)
CCCCn1c(O)c(C=NCCCN(C)C)c(=O)[nH]c1=O	445	4.1% (inactive)	-38.4% (inactive)	117	1.16	-1.01	-0.649	4.25% (inactive)	-0.44 (inactive)	2.3e-06 (inactive)	0.0074 (inactive)	inactive	10.3% (inactive)
CCOc1nc(SCCOc2ccc(C)cc2)nc(N(C)C)n1	346	-10.2% (inactive)	-115% (inactive)	91.5	2.72	-0.00429	-0.85	22.8% (inactive)	-0.474 (inactive)	3.1e-05 (inactive)	0.0074 (inactive)	inactive	30.3% (inactive)
Cn1ncc(N=Cc2ccccc2)c1C(N)=O	599	2.9% (inactive)	-32.8% (inactive)	138	-2.18	0.507	1.65	18.6% (inactive)	-0.54 (inactive)	-8.2e-05 (inactive)	0.00589 (inactive)	inactive	-3.53% (inactive)
CCCCOc1ccc(C2CC(=O)N(C)C2=O)cc1 (centres undefined)	641	-9.7% (inactive)	63.8% (inactive)	175	-0.371	-0.965	1.92	7.48% (inactive)	-0.516 (inactive)	-6.5e-05 (inactive)	0.00432 (inactive)	inactive	3.29% (inactive)
Nc1ccc2c(c1)N1CCN=C1S2	646	-9.1% (inactive)	-53.2% (inactive)	169	1.6	-0.44	0.246	-0.159% (inactive)	-0.545 (inactive)	-9.2e-05 (inactive)	0.00512 (inactive)	inactive	24% (inactive)
